# Shown are actives, neighbours in structure and some others; about 6.1% of the full set was active somewhere.
# Yeast life ext: yeast lifespan extension | S. cerevisiae growth with nicotinamide, OD615; deaD strain in restrictive glucose medium | inhibition of the nicotinamide effect, % at 10 µM | 130,000 tested, 0.68% active | AID 775;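 active = inhibition above a set limit, placed 3 SD over the median of all compounds, cut at about 26% in these data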;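 also: 0% = nicotinamide-treated wells and 100% = cells grown without nicotinamide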
#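 Assay system: engineered S. cerevisiae DeaD replicative-lifespan strain, galactose-grown log-phase cells; medium: restrictive CSMM-D dextrose medium; also added: nicotinamide, 1.5 mM, co-present with compound; schedule: 48 h compound exposure at 30 °C, humidified; detection: absorbance at 615 nm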
# WT yeast gro inh: growth inhibition of WT yeast, mitochondrial fusion screen; mitochondrial fusion phenotypic screen, WT strain; AID 1362; inhibition, % at 10 µM; 190,000 tested, 2.1% active; in the data active = inhibition above about 58%; tested in S. cerevisiae
# DAT uptake mod: modulates human dopamine transporter uptake under cocaine. B-score at 10 µM. LLC-PK1 hDAT cells, [14C]-dopamine uptake with cocaine IC80; actives deviate in either direction. AID 449768. Q01959. 110,000 tested, 1.3% active;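 active = Z score or B-score, a plate-position-corrected score, falls beyond the plate's 99.7% confidence bounds, in either direction; inactive = both scores lie inside the 99.7% bounds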;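 also: scored against the spread of the other compound wells on the same plate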
# Target sequence (Q01959 whole entry, looked up): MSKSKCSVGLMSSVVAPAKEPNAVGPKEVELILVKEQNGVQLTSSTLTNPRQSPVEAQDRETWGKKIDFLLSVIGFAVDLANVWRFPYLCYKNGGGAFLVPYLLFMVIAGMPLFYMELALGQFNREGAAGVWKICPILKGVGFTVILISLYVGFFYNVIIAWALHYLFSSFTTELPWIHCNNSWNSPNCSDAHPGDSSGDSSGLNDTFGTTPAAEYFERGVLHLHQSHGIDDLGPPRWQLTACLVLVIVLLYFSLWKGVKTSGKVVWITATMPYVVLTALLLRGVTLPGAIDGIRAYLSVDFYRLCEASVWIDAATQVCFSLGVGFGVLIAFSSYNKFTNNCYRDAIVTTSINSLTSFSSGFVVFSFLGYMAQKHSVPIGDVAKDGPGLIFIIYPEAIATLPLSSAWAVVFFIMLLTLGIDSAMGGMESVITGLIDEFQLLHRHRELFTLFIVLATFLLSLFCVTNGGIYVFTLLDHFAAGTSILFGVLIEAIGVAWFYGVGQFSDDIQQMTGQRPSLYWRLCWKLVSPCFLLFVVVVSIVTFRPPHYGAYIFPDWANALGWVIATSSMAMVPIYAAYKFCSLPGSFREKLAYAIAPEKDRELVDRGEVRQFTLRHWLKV
# Measles CPE: protection of cells from measles virus | Measles virus-infected cells, CPE protection, absorbance | protection (pct of control), % at 4 µM | 140,000 tested, 1.5% active | AID 841; in the data active = protection mostly above about 24%, no sharp cut-off; inactive = mostly below about 26%
# RAM inhibit: yeast RAM network inhibition; S. cerevisiae dse1pr::URA3 reporter, 5-FOA growth OD615, 2 d; analog-sensitive cbk1-as2 kinase mutant strain; inhibition, % at 50 µM; 190,000 tested, 1.8% active; AID 868;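 active = inhibition above a set limit, 3 SD over mean compound inhibition, cut at about 8.4% in these data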;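 also: 0% = DMSO-only wells with no growth and 100% = 10 µM 1-NA-PP1 full growth; inhibition rescues growth on 5-FOA so higher OD means more RAM inhibition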
# BB579 growth dn: reduces growth of yeast BB579 in restrictive medium. S. cerevisiae BB579 growth, OD615, 48 h. inhibition, % at 10 µM. 140,000 tested, 0.51% active;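 active = inhibition above a set limit, 3 SD over the mean compound inhibition, cut at about 44% in these data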
#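 test system = yeast BB579 (DeaD) | buffer or medium = restrictive CSMM-D medium | doses = single compound dose of 10 µM, 0.25% DMSO final | times = 4 h preincubation and 48 h exposure at 30 °C | technique = culture absorbance at 615 nm | benchmarks = amphotericin B 10 µg/mL, positive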
# Starred values were filed as active, the others as inactive; · = not tested or not shown.
SMILES,Yeast life ext,WT yeast gro inh,DAT uptake mod,Measles CPE,RAM inhibit,BB579 growth dn
O=S1(=O)CCOC[C@H](Cc2ccccc2)N1Cc1ccccc1F,·,·,-0.446,·,·,·
CN1CC(c2ccccc2)C2(SC(=S)N(Cc3ccco3)C2=O)C12C(=O)Nc1ccccc12 (stereo unspecified),2.4,79.7*,0.0675,19.7,3.5,-41.4
CCCCCC(=O)NC(Nc1ccc(S(N)(=O)=O)cc1)C(Cl)(Cl)Cl (stereo unspecified),0.5,-17.2,·,3.2,-0.1,-29.2
CC(C)(C)C1=Nn2c(nnc2-c2n[nH]c3c2CCC3)SC1,-0.3,13.9,0.0415,7.1,3.1,-63.5
O=C(NNC(=S)NC(=O)C12CC3CC(CC(C3)C1)C2)c1ccncc1,-3.5,79.7*,0.159,3.4,-1.2,74.3*
CCOc1cc(/C=C(/C#N)c2nc3ccccc3[nH]2)ccc1OCc1ccc(C(=O)O)o1,-3.2,-10.8,0.468,15.9,9.1*,-49.2
COc1ccc(C2/C(=C(/O)c3ccc(F)cc3)C(=O)C(=O)N2CCCN(C)C)cc1 (stereo unspecified),·,-7.6,·,·,·,·
CCCCn1c(SCC(=O)Nc2ccc(OC)cc2)nc2ccc(N3CCOCC3)cc2c1=O,-14.8,18.4,0.442,53.2*,3.5,-32.9
COc1cc(C(=O)NCCC(=O)NCCN2CCOCC2)cc(OC)c1OC,0.0,-16.8,-1.6,4.0,1.5,-26.6
CC(=O)Nc1ccccc1OCC(=O)NC(C)c1ccccc1 (stereo unspecified),-4.4,-5.2,·,7.0,0.9,-20.1
CN(C)CCNc1c(N)c(=O)oc2ccccc12,·,-3.3,·,·,1.5,·
COc1ccccc1NC(=S)N(Cc1ccccc1)Cc1cccs1,·,18.0,·,·,1.5,·
Cc1ccc(C)c(N(CC(=O)NC2CCCC2)C(=O)c2oc(C(C)(C)C)cc2C)c1,-4.4,-11.7,1.24,7.6,9.5*,-37.8
CC(C)=CCC12Oc3cc(O)ccc3C1(O)Oc1cc(O)c([C@H]3C=C(C)CC(c4ccc(O)cc4O)[C@H]3C(=O)c3ccc(O)cc3O)c(O)c1C2=O (stereo partly specified),·,·,1.79,·,·,·
NS(=O)(=O)c1ccc(CNC(=O)CCSCCC(=O)NCc2ccc(S(N)(=O)=O)cc2)cc1,·,-13.0,·,·,0.3,·
O=C(Nc1nc(-c2ccccn2)cs1)c1ncc(Cl)c(Cl)c1Cl,-20.2,25.6,0.118,36.8,1.6,59.5*
CCOC(=S)SCC(=O)N1CCc2cc(OC)c(OC)cc2C1C1C(=O)CC(C)(C)CC1=O (stereo unspecified),6.9,-9.7,·,3.0,0.5,-11.9
O=C(O)c1ccc(SCc2cnc(Cl)s2)cc1,-18.0,-18.4,0.197,4.1,0.1,97.2*
COc1ccc(CNc2nc3c(c(=O)n(Cc4ccc(Br)cc4)c(=O)n3C)n2C)cc1,-15.2,45.0,0.403,14.7,8.8*,-55.4
CCOc1ccc(N2C(=O)CC(N)C2=O)cc1 (stereo unspecified),-4.8,13.7,-0.608,3.9,1.9,-41.4
COC(=O)c1cn(NC(=O)c2ccc(F)cc2)c(=O)c2ccccc12,0.0,-9.4,1.15,44.4*,3.3,-41.4
Cc1cccc(/N=C/c2c(O)cc(C)oc2=O)n1,2.2,-0.3,-0.86,9.4,2.2,-69.7
CCOc1ccc(N2CC(C(=O)NC(C)C)CC2=O)cc1 (stereo unspecified),1.4,59.8*,0.106,13.7,1.4,8.2
O=C(NCCc1ccccc1)[C@@H]1CC=C[C@@H]2CCN(Cc3ccc(Cl)c(Cl)c3)C(=O)[C@@H]21,·,·,3.19*,·,·,·
CNC(=O)COC(=O)c1cc(=O)[nH]c2ccccc12,53.9*,8.1,-0.346,1.9,-0.1,7.9
SMILES,Yeast life ext,WT yeast gro inh,DAT uptake mod,Measles CPE,RAM inhibit,BB579 growth dn
CN1C(=O)c2oc3ccccc3c(=O)c2C1c1ccccn1 (stereo unspecified),31.2*,-14.9,0.108,13.0,0.0,-4.6
COc1ccc(S(=O)(=O)N2c3ccccc3OCC2c2ccccc2)cc1 (stereo unspecified),-15.1,-13.2,0.0794,22.8,6.2,-19.6
Cc1onc(-c2ccccc2Cl)c1C(=O)OCn1nnc2ccccc2c1=O,-3.0,2.6,0.753,2.9,-1.5,-12.0
O=C(COc1ccc2ccccc2c1Br)Nc1ncn[nH]1,-6.9,2.2,0.804,4.8,-0.1,-17.3
OCC1(CCOc2ccccc2)CCN(Cc2nc3ccc(F)cc3[nH]2)CC1,·,6.0,·,·,1.3,·
COc1ccc(/C=C2/SC(=O)N(CCNC(=O)C3CCCN3C(=O)c3cccs3)C2=O)cc1 (stereo unspecified),-1.7,0.9,·,42.0*,8.3,-8.6
O=C1NC(c2ccccc2)=C(c2ccccc2)C1=O,-1.2,-7.0,·,44.6*,1.0,16.0
CC(=O)c1c(OC(=O)c2ccccc2)c2ccccc2n1C,-5.1,5.5,-0.413,14.9,8.4*,-31.1
O=C(NC1CCCc2ccccc21)c1ccccc1 (stereo unspecified),4.0,12.5,·,4.9,1.3,-31.7
c1ccc2c(c1)OCC(c1csc3ncnc(N4CCOCC4)c13)O2 (stereo unspecified),-5.4,16.4,-0.058,18.6,-0.4,6.2
CCCCc1c(C)nc2ccccc2c1SCCC(=O)O,·,-14.2,·,·,3.1,·
COc1cccc(Nc2nc(-c3sc(NC(=O)c4ccccc4)nc3C)cs2)c1,-9.7,66.5*,0.172,2.0,3.2,-25.4
COc1cc(C)nn1-c1ccc(Cl)cc1,·,0.8,·,·,-1.4,·
NC(=O)C1CCN(c2ccnc3cc(Cl)ccc23)CC1,·,-5.2,·,·,1.8,·
CCc1nc(N2CCN(C(=O)c3ccco3)CC2)c2oc3ccccc3c2n1,-11.4,27.5,2.82*,8.5,2.1,-2.5
O=C(/C=C/c1ccc(O)c(O)c1)c1ccc(S(=O)(=O)N2CCCCCC2)cc1,1.2,-17.9,·,5.8,9.4*,-31.9
CCn1nc([N+](=O)[O-])c2c(-c3nc4ccccc4o3)c(N)n(CCCOC)c2c1=O,·,1.3,·,·,2.4,·
O=[N+]([O-])c1ccc(CN2CCCCCC2)s1,4.3,16.7,·,4.9,-1.4,54.1*
CC1(C)C(c2cccs2)=[N+]([O-])C2(CCCCC/C2=N\NC(N)=O)N1O (stereo unspecified),-3.3,-5.0,0.779,30.4*,0.7,9.1
Cn1c(=O)c2c(nc(N3CCc4ccccc4C3)n2C)n(C)c1=O,·,7.1,·,·,2.0,·
C=CCc1ccccc1OCCSc1nc2ccc([N+](=O)[O-])cc2s1,4.3,-0.6,·,14.8,10.5*,-14.1
O=[N+]([O-])c1ccc2nc(SCc3ccccc3Cl)sc2c1,-12.0,-7.8,-0.736,3.2,9.6*,-28.1
O=[N+]([O-])c1ccc(N/N=C/c2sc(N3CCOCC3)nc2-c2ccccc2)c(S(=O)(=O)Nc2ccccc2Cl)c1,·,24.0,·,·,8.4*,·
CCOC(=O)c1c(C)nc2sc3c(=O)n(-c4ccc(C(C)=O)cc4)nnc3c2c1-c1ccc(OC)cc1,-0.7,20.9,1.03,4.3,5.9,-58.3
O=C(C1=C[C@@H](C2CCCCC2)C[C@@H](OCc2ccc(CO)cc2)O1)N1CCN(Cc2ccccc2)CC1,·,64.4*,0.0417,·,-0.8,·
NC(=O)CC(NC(=O)c1cccc(Br)c1)c1ccc(N2CCC(N3CCCC3)CC2)c([N+](=O)[O-])c1 (stereo unspecified),·,·,-0.895,·,·,·
